Published values from different studies.
Lines come from different studies, so protocols differ.
DHODH: Dihydroorotate dehydrogenase (quinone), mitochondrial (DHODH, Homo sapiens, UniProt Q02127)
PSMB8: Proteasome subunit beta type-8 (PSMB8, Homo sapiens, UniProt P28062)
DYRK1B: Dual specificity tyrosine-phosphorylation-regulated kinase 1B (DYRK1B, Homo sapiens, UniProt Q9Y463)
TYMS: Thymidylate synthase (TYMS, Homo sapiens, UniProt P04818)
PTGS2: Prostaglandin G/H synthase 2 (PTGS2, Homo sapiens, UniProt P35354)
EPHA7: Ephrin type-A receptor 7 (EPHA7, Homo sapiens, UniProt Q15375)

| SMILES | target | observed | action | method | notes | IC50 [µM] |
| --- | --- | --- | --- | --- | --- | --- |
| Oc1ccc(Cl)cc1Nc1nc(NCC2CCCO2)c2ccccc2n1 (centres unmarked) | Lysosomal acid glucosylceramidase (GBA1, Homo sapiens, UniProt P04062, R534H) | enzyme activity | inhibitor |  |  | 19 |
| Cc1nc(NC2CCc3cc(Cl)ccc3C2)c2c(C)noc2n1 (centres unmarked) | DHODH | enzyme activity | inhibitor | absorbance |  | > 100 |
| Cc1ncc(C(=O)N[C@@H](CC(C)C)C(=O)N[C@@H](CC2CCC(C3CCCCC3)CC2)C(=O)N[C@H](/C=C/S(C)(=O)=O)Cc2ccc(CN)cc2)s1 (some centres unmarked) | PSMB8 | enzyme activity | inhibitor |  | lysate | > 10 |
| Cn1cc(C2=C(c3coc4ccccc34)C(=O)NC2=O)c2cc(Br)ccc21 | DYRK1B | enzyme activity | inhibitor |  |  | 0.59 |
| CN1CCN(c2ccc(Nc3ncc4cc(C#N)c(=O)n(C5CCCC5)c4n3)cc2)CC1 | Ephrin type-B receptor 3 (EPHB3, Homo sapiens, UniProt P54753) | enzyme activity | inhibitor |  |  | 2.54 |
| Cc1c(C(=O)NC(C)c2nc[nH]n2)[nH]c(Cl)c1C1(c2ccc(C(F)(F)F)nc2)CC1 (centres unmarked) | DHODH | enzyme activity | inhibitor |  |  | > 100 |
| Oc1ccc2ccccc2n1 | Serum paraoxonase/arylesterase 1 (PON1, Homo sapiens, UniProt P27169) | enzyme activity | inhibitor |  |  | 4.4 |
| COc1ccc(C[C@H](NC(=O)[C@H](C)NC(=O)CN2CCOCC2)C(=O)N[C@H](C(=O)[C@@]2(C)CO2)C2CCCCC2)cc1 | PSMB8 | enzyme activity | inhibitor |  | lysate | > 10 |
| O=C(N=Nc1c(O)[nH]c2ccccc12)c1cccs1 | TYMS | enzyme activity | inhibitor | radiometric |  | 260 |
| CS(=O)(=O)c1ccc(-c2nc3ccccn3c2Nc2ccccc2)cc1 | PTGS2 | enzyme activity | inhibitor |  |  | 0.07 |
| N#Cc1ccc(COc2cccc(C3CCN(Cc4nc5ccc(C(=O)O)cc5n4C[C@@H]4CCO4)CC3)n2)c(F)c1 | Glucagon receptor (GCGR, Homo sapiens, UniProt P47871) | cAMP | antagonist |  |  | > 20 |
| CCOC(=O)C1CCN(C(=O)c2ccc(N(CC)Cc3cnc4nc(N)nc(N)c4n3)cc2)CC1 | TYMS | enzyme activity | inhibitor |  |  | 91.9 |
| COc1ccc(S(=O)(=O)ON=C2C=C(C)C(=O)C(C)=C2)cc1 | Histone acetyltransferase KAT7 (KAT7, Homo sapiens, UniProt O95251) | enzyme activity | inhibitor | radiometric |  | > 100 |
| CCCN(C)Cc1cc(-c2[nH]c3cccc(F)c3c(=O)c2C)ccc1Cc1ccc(OC(F)(F)F)cc1 | DHODH | enzyme activity | inhibitor |  |  | > 10 |
| CC(C)C[C@H](NC(=O)[C@H](CC(C)C)NC(=O)[C@H](Cc1ccccc1)NC(=O)CN=[N+]=[N-])C(=O)N[C@H](/C=C/S(C)(=O)=O)Cc1ccc(CN)cc1 | PSMB8 | enzyme activity | inhibitor |  | lysate | 1.3 |
| CCn1ncc2c1-c1cnc(N)c(c1)O[C@H](C)c1cc(F)ccc1-c1nn(C)nc1C2 | EPHA7 | enzyme activity | inhibitor | radiometric |  | 0.379 |

| SMILES | target | observed | action | method | notes | IC50 [µM] |
| --- | --- | --- | --- | --- | --- | --- |
| O=c1c2cc(Br)c(Br)n2cc2n1CCC2 | Proteasome subunit beta type-8, chymotrypsin-like site (PSMB8, Homo sapiens, UniProt P28062) | enzyme activity | inhibitor |  |  | > 100 |
| O=C(CSc1ncn[nH]1)Nc1ccc(C23CC4CC(CC(C4)C2)C3)cc1 | Transcriptional enhancer factor TEF-4 (TEAD2, Homo sapiens, UniProt Q15562) | enzyme activity | inhibitor |  |  | 0.71 |
| CCOc1ccc2c(-c3cc(C)nc(Nc4cc(OC)cc(C(F)(F)F)c4)n3)cnn2n1 | DYRK1B | enzyme activity | inhibitor |  |  | > 10 |
| Cc1ncc(C(=O)N[C@@H](CC(C)C)C(=O)N[C@@H](CC2CCC3CCCCC3C2)C(=O)N[C@H](/C=C/S(C)(=O)=O)Cc2ccc(CN)cc2)s1 (some centres unmarked) | PSMB8 | enzyme activity | inhibitor |  | lysate | 3.24 |
| Nc1nc(N)c2nc(CNc3ccc(C(=O)N4CCC(C(=O)O)CC4)cc3)cnc2n1 | TYMS | enzyme activity | inhibitor |  |  | 67 |
| Cc1ccc(Nc2c(-c3ccc(S(C)(=O)=O)cc3)nc3cccc(C)n23)cc1 | PTGS2 | enzyme activity | inhibitor |  |  | 0.12 |
| Cc1nc(Nc2ccc(C(F)(F)F)cc2)c2c(C(F)(F)F)noc2n1 | DHODH | enzyme activity | inhibitor | absorbance |  | 18 |
| COc1ccc(C[C@H](NC(=O)[C@H](C)NC(=O)CN2CCOCC2)C(=O)N[C@@H](CC2CCC(OC)CC2)C(=O)[C@@]2(C)CO2)cc1 (some centres unmarked) | PSMB8 | enzyme activity | inhibitor |  | lysate | 3.98 |
| C[C@@H]1O[C@H](CNS(=O)(=O)c2ccc(C#CC3CC3)s2)[C@@H](O)[C@H](O)[C@@H]1O | Fucose-binding lectin PA-IIL (lecB, Pseudomonas aeruginosa, UniProt Q9HYN5) | enzyme activity | inhibitor |  |  | 2.5 |
| Cc1cnc(-c2ccc(-c3ccc(NC(=O)Nc4c(F)cc(F)cc4F)cc3F)c3c2C(=O)NC3)[nH]1 | Platelet-derived growth factor receptor beta (PDGFRB, Homo sapiens, UniProt P09619) | enzyme activity | inhibitor |  |  | 0.0104 |
| CC(C)C[C@H](NC(=O)[C@H](Cc1ccccc1)N=[N+]=[N-])C(=O)N[C@@H](CC(C)(C)F)C(=O)N[C@H](/C=C/S(C)(=O)=O)Cc1ccc(CN)cc1 | PSMB8 | enzyme activity | inhibitor |  | lysate | 2.34 |
| CC[C@@H]1[C@H](F)C(=O)N[C@@H]1COc1nccc2cc(C(N)=O)c(OC)cc12 | EPHA7 | enzyme activity | inhibitor |  |  | > 5 |
| CC(C)C[C@H](NC(=O)c1cc(Cl)ccc1Cl)C(=O)N[C@@H](CC(C)C)C(=O)N[C@H](/C=C/S(C)(=O)=O)Cc1ccc(CN)cc1 | PSMB8 | enzyme activity | inhibitor |  | lysate | 1.83 |
| Cc1nc(Nc2ccc(C)c(Cl)c2)c2c(C)noc2n1 | DHODH | enzyme activity | inhibitor | absorbance |  | > 50 |
| CC(C)C[C@H](NC(=O)c1ccc(-c2ccccc2)nc1)C(=O)N[C@@H](CC(C)C)C(=O)N[C@H](/C=C/S(C)(=O)=O)Cc1ccc(CN)cc1 | PSMB8 | enzyme activity | inhibitor |  | lysate | > 10 |
| NC(=O)C1CCN(C(=O)c2ccc(NCc3cnc4nc(N)nc(N)c4n3)cc2)CC1 | TYMS | enzyme activity | inhibitor |  |  | 42 |
